ChEMBL document CHEMBL2163287, “Nitro seco analogues of the duocarmycins containing sulfonate leaving groups as hypoxia-activated prodrugs for cancer therapy” (J Med Chem, 2012)
Calls of active or inactive are those of the source. No cut-off for these calls is given here.

Legend:
SiHa [1] = test: Antitumor activity against human SiHa cells xenografted in immunocompromized gamma irradiated mouse assessed as number of colony forming cells per gram of tumor tissue at 42 umol/kg, iv tumor excised post 18 hrs followed by culturing for 14 days; format: functional
How it was run: (§1)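 SiHa tumours grown subcutaneously in male mice from 10⁷ cultured cells; randomized at 8−10 mm mean diameter. Compound in phosphate-buffered saline with 4 equiv sodium bicarbonate, given via tail vein at the stated dose, alone or 5 min after 15 Gy whole-body cobalt-60 γ irradiation. Tumours excised 18 h after dosing, cells cultured 14 days for clonogens. Groups of 3 (drug alone) or 5 (radiation + drug).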

SiHa [2] = test: Antitumor activity against human SiHa cells xenografted in immunocompromized mouse assessed as number of colony forming cells per gram of tumor tissue at 42 umol/kg, iv tumor excised post 18 hrs followed by culturing for 14 days; format: functional; how it was run: as §1
SiHa [3] = test: Antitumor activity against human SiHa cells xenografted in immunocompromized gamma irradiated mouse assessed as log cell kill at 42 umol/kg, iv tumor excised post 18 hrs followed by culturing for 14 days under hypoxic condition; format: functional
How it was run: (§2)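 Male immunocompromised mice bearing subcutaneous tumours (10^7 cultured cells), randomized at 8–10 mm mean diameter. Compound in PBS with 4 equiv sodium bicarbonate given iv (tail vein), alone or 5 min after 15 Gy whole-body cobalt-60 γ-irradiation, which sterilizes oxygenated cells. Tumours excised 18 h after dosing and plated for clonogens for 14 days. n = 3 (vehicle or compound alone) or 5 (irradiated groups).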

NCI-H460 [4] = test: Toxicity in human H460 cells xenografted immunocompromized mouse at 75 umol/kg, iv; settings: in vivo
A549 = test: Ratio of IC50 for human A549 cells under oxic condition to IC50 for human A549 cells under hypoxic condition; format: functional
How it was run: (§3)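 Antiproliferative assay on the cell-line panel: 4 h drug exposure under 20% O₂ or anoxia (<20 ppm O₂), then sulforhodamine B staining after 5 days. HCR = IC50(oxic)/IC50(hypoxic), taken as the mean of intraexperiment ratios from 2−5 experiments.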

HT-29 [5] = test: Cytotoxicity against human HT-29 cells under hypoxic condition after 4 hrs by clonogenic assay; format: functional, cell-based
How it was run: (§4)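 Cells were exposed to drug in duplicate for 4 h at 37 °C, either aerobic (95% air, 5% CO₂) or in an anaerobic chamber (<0.001% O₂). Medium was αMEM + 10% FCS with added glucose (final 17 mmol/L) and 200 μmol/L 2′-deoxycytidine. Cells were then trypsinized and plated; colonies >50 cells were counted after 14 days (methylene blue). C10 = concentration giving 10% survival vs controls; HCR = C10(oxic)/C10(hypoxic).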

SiHa [6] = test: Cytotoxicity against human SiHa cells under hypoxic condition assessed as inhibition of cell proliferation after 4 hrs; format: functional, cell-based
How it was run: (§5)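 Log-phase monolayers were exposed to drug for 4 h, aerobic (20% O2) for line 5 and anoxic (<20 ppm O2) for line 4. Cell density was read by sulforhodamine B staining 5 days later. IC50 was interpolated as the concentration reducing density to 50% of same-plate controls; mean ± SEM of 3–9 experiments.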

C-33-A = test: Ratio of IC50 for human C33A cells under oxic condition to IC50 for human C33A cells under hypoxic condition; format: functional; how it was run: as §3
SiHa [7] = test: Antitumor activity against human SiHa cells xenografted in immunocompromized gamma irradiated mouse assessed as log cell kill at 13 umol/kg, iv tumor excised post 18 hrs followed by culturing for 14 days under hypoxic condition; format: functional; how it was run: as §2
HT-29 [8] = test: Cytotoxicity against human HT-29 cells under oxic condition after 4 hrs by clonogenic assay; format: functional, cell-based; how it was run: as §4
HT-29 [9] = test: Cytotoxicity against human HT-29 cells under hypoxic condition assessed as inhibition of cell proliferation after 4 hrs by SRB method; format: functional, cell-based; settings: HT-29, 4 h
How it was run: (§6)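 Log-phase monolayers were exposed 4 h under 20% O₂ or anoxia (<20 ppm O₂), then stained with sulforhodamine B 5 days later. IC50, interpolated as the concentration reducing cell density to 50% of same-plate controls, is given as mean of 3−9 experiments. HCR = IC50(oxic)/IC50(hypoxic), taken as the mean of intraexperiment ratios from 3−6 experiments.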

SiHa [10] = test: Antitumor activity against human SiHa cells xenografted in immunocompromized gamma irradiated mouse assessed as number of colony forming cells per gram of tumor tissue at 13 umol/kg, iv tumor excised post 18 hrs followed by culturing for 14 days; format: functional; how it was run: as §1
NCI-H460 [11] = test: Ratio of IC50 for human H460 cells under oxic condition to IC50 for human H460 cells under hypoxic condition; format: functional; how it was run: as §3
HT-29 [12] = test: Cytotoxicity against human HT-29 cells under oxic condition assessed as inhibition of cell proliferation after 4 hrs by SRB method; format: functional, cell-based; settings: HT-29, 4 h; how it was run: as §6
SiHa [13] = test: Antitumor activity against human SiHa cells xenografted in immunocompromized mouse assessed as number of colony forming cells per gram of tumor tissue at 13 umol/kg, iv tumor excised post 18 hrs followed by culturing for 14 days; format: functional; how it was run: as §1
HT-29 [14] = test: Ratio of IC50 for human HT-29 cells under oxic condition to IC50 for human HT-29 cells under hypoxic condition; format: functional; how it was run: as §6
HCT-116 = test: Ratio of IC50 for human HCT116 cells under oxic condition to IC50 for human HCT116 cells under hypoxic condition; format: functional; how it was run: as §3
SiHa [15] = test: Cytotoxicity against human SiHa cells under oxic condition assessed as inhibition of cell proliferation after 4 hrs; format: functional, cell-based; how it was run: as §5
[16] = Ratio of IC50 for human H1299 cells under oxic condition to IC50 for human H1299 cells under hypoxic condition; format: functional; how it was run: as §3
HT-29 [17] = test: Ratio of C10 for human HT-29 cells under oxic condition to C10 for human HT-29 cells under hypoxic condition by clonogenic assay; format: functional; how it was run: as §4
SiHa [18] = test: Cytotoxicity against human SiHa cells under hypoxic condition assessed as after 4 hrs by clonogenic assay; format: functional, cell-based; how it was run: as §4
SiHa [19] = test: Cytotoxicity against human SiHa cells under oxic condition after 4 hrs by clonogenic assay; format: functional, cell-based; how it was run: as §4
NCI-H460 [20] = test: Antitumor activity against human H460 cells xenografted in immunocompromized gamma irradiated mouse under hypoxic condition assessed as log cell kill at 75 umol/kg, iv tumor excised post 18 hrs followed by culturing for 14 days; format: functional; how it was run: as §2

| Compound | log10cfu (SiHa [1]) | log10cfu (SiHa [2]) | LCK (SiHa [3]) | Activity (NCI-H460 [4]) | IC50 (SiHa [6]) [nM] | IC50 (HT-29 [9]) [nM] | IC50 (HT-29 [12]) [nM] | Ratio IC50 (HT-29 [14]) | IC50 (SiHa [15]) [nM] | further results |
| --- | --- | --- | --- | --- | --- | --- | --- | --- | --- | --- |
| CN(C)CCOc1ccc2[nH]c(C(=O)N3CC(CCl)c4c3cc([N+](=O)[O-])c3cc(C(=O)NCCOP(=O)(O)O)ccc43)cc2c1 (configuration not stated) | 3.11 | 6.56 | 2.21 | – | – | – | – | – | – | – |
| NC(=O)c1ccc2c3c(cc([N+](=O)[O-])c2c1)N(C(=O)c1cc2cc(OCCOP(=O)(O)O)ccc2[nH]1)CC3COS(=O)(=O)Cc1ccccc1 (configuration not stated) | 5.09 | 6.91 | 0.37 | Non-toxic | – | – | – | – | – | – |
| COc1ccc(/C=C/C(=O)N2CC(COS(=O)(=O)Cc3ccccc3)c3c2cc([N+](=O)[O-])c2cc(C(N)=O)ccc32)cc1 (configuration not stated) | – | – | – | – | 46 | 170 | 7000 | 40 | 2100 | Ratio IC50 (A549): 34; Activity (HT-29 [5]): Active; Ratio IC50 (C-33-A): 184; LCK (SiHa [7]): 1.16; Activity (HT-29 [8]): Active; log10cfu (SiHa [10]): 4.3; Ratio IC50 (NCI-H460 [11]): 104; log10cfu (SiHa [13]): 6.87; Ratio IC50 (HCT-116): 403; Ratio IC50 [16]: 644; Ratio (HT-29 [17]): 4090 |
| CN(C)CCOc1ccc2[nH]c(C(=O)N3CC(COS(C)(=O)=O)c4c3cc([N+](=O)[O-])c3cc(S(=O)(=O)NCCOP(=O)(O)O)ccc43)cc2c1 (configuration not stated) | 4.65 | 7.18 | 0.33 | Non-toxic | – | – | – | – | – | – |
| NC(=O)c1ccc2c3c(cc([N+](=O)[O-])c2c1)N(C(=O)c1cc2cc(OCCO)ccc2[nH]1)CC3COS(=O)(=O)Cc1ccccc1 (configuration not stated) | – | – | – | – | 240 | 220 | 22000 | 105 | 18500 | Ratio IC50 (A549): 38; Ratio IC50 (C-33-A): 93; Activity (SiHa [18]): Active; Ratio IC50 (NCI-H460 [11]): >114; Ratio IC50 (HCT-116): 127; Ratio IC50 [16]: 255; Activity (SiHa [19]): Active |
| CN(C)CCOc1ccc2[nH]c(C(=O)N3CC(COS(=O)(=O)Cc4ccccc4)c4c3cc([N+](=O)[O-])c3cc(S(=O)(=O)NCCOP(=O)(O)O)ccc43)cc2c1 (configuration not stated) | 4.92 | 6.92 | 0.18 | – | – | – | – | – | – | – |
| CN(C)CCOc1ccc2[nH]c(C(=O)N3CC(COS(=O)(=O)Cc4ccccc4)c4c3cc([N+](=O)[O-])c3cc(C(=O)NCCOP(=O)(O)O)ccc43)cc2c1 (configuration not stated) | 4.42 | 6.92 | 0.98 | Non-toxic | – | – | – | – | – | – |
| COc1cc2cc(C(=O)N3CC(CCl)c4c3cc([N+](=O)[O-])c3cc(S(=O)(=O)NCCOP(=O)(O)O)ccc43)[nH]c2c(OC)c1OC (configuration not stated) | – | – | 0.54 | – | – | – | – | – | – | – |
| O=C(c1cc2cc(OCCN3CCOCC3)ccc2[nH]1)N1CC(COS(=O)(=O)Cc2ccccc2)c2c1cc([N+](=O)[O-])c1cc(S(=O)(=O)NCCOP(=O)(O)O)ccc21 (configuration not stated) | 4.76 | 7.08 | 0.34 | – | – | – | – | – | – | – |
| COc1cc2cc(C(=O)N3CC(COS(C)(=O)=O)c4c3cc([N+](=O)[O-])c3cc(S(=O)(=O)NCCOP(=O)(O)O)ccc43)[nH]c2c(OC)c1OC (configuration not stated) | 4.38 | 7.15 | 0.6 | Non-toxic | – | – | – | – | – | LCK (NCI-H460 [20]): 0.6 |
| COc1ccc(/C=C/C(=O)N2CC(COS(=O)(=O)Cc3ccccc3)c3c2cc([N+](=O)[O-])c2cc(C#N)ccc32)cc1O (configuration not stated) | – | – | – | – | 19 | 620 | 3400 | 5.4 | 570 | Activity (SiHa [18]): Active; Activity (SiHa [19]): Active |
| COc1cc2cc(C(=O)N3CC(COS(=O)(=O)Cc4ccccc4)c4c3cc([N+](=O)[O-])c3cc(S(=O)(=O)NCCOP(=O)(O)O)ccc43)[nH]c2c(OC)c1OC (configuration not stated) | 2.39 | 6.53 | 2.71 | – | – | – | – | – | – | – |
| COc1ccc(/C=C/C(=O)N2CC(COS(=O)(=O)Cc3ccccc3)c3c2cc([N+](=O)[O-])c2cc(C(N)=O)ccc32)cc1O (configuration not stated) | – | – | – | – | 96 | 430 | 4600 | 21 | 2100 | Activity (SiHa [18]): Active; Activity (SiHa [19]): Active |
| COc1ccc(/C=C/C(=O)N2CC(COS(C)(=O)=O)c3c2cc([N+](=O)[O-])c2cc(S(=O)(=O)NCCOP(=O)(O)O)ccc32)cc1 (configuration not stated) | 4.75 | 7.09 | 0.71 | Non-toxic | – | – | – | – | – | – |
| COc1ccc(/C=C/C(=O)N2CC(COS(=O)(=O)Cc3ccccc3)c3c2cc([N+](=O)[O-])c2cc(S(=O)(=O)NCCOP(=O)(O)O)ccc32)cc1 (configuration not stated) | 4.32 | 6.74 | 0.78 | – | – | – | – | – | – | – |
| COc1cc2cc(C(=O)N3CC(COS(=O)(=O)Cc4ccccc4)c4c3cc([N+](=O)[O-])c3cc(S(N)(=O)=O)ccc43)[nH]c2c(OC)c1OC (configuration not stated) | – | – | – | – | 180 | 42 | 35000 | 1010 | 13000 | Ratio IC50 (A549): 20; Ratio IC50 (C-33-A): 177; Ratio IC50 (NCI-H460 [11]): 0.67; Ratio IC50 (HCT-116): 193; Ratio IC50 [16]: 226 |
| COc1cc2cc(C(=O)N3CC(COS(=O)(=O)Cc4ccccc4)c4c3cc([N+](=O)[O-])c3cc(C(N)=O)ccc43)[nH]c2c(OC)c1OC (configuration not stated) | – | – | – | – | 180 | 16 | 9200 | 1370 | 990 | Ratio IC50 (A549): 6.7; Ratio IC50 (C-33-A): 76; Activity (SiHa [18]): Active; Ratio IC50 (NCI-H460 [11]): 32; Ratio IC50 (HCT-116): 13; Ratio IC50 [16]: 86; Activity (SiHa [19]): Active |
| CN(C)CCOc1ccc2[nH]c(C(=O)N3CC(COS(=O)(=O)Cc4ccccc4)c4c3cc([N+](=O)[O-])c3cc(C(=O)NCCO)ccc43)cc2c1 (configuration not stated) | – | – | – | – | 210 | 570 | 4300 | 12 | 2300 | Activity (SiHa [18]): Active; Activity (SiHa [19]): Active |
| COc1cc2cc(C(=O)N3CC(COS(=O)(=O)Cc4ccccc4)c4c3cc([N+](=O)[O-])c3cc(C(=O)NCCOP(=O)(O)O)ccc43)[nH]c2c(OC)c1OC (configuration not stated) | 3.62 | 6.71 | 1.78 | Non-toxic | – | – | – | – | – | – |
